Data: PMC4802972 (Biochimica et biophysica acta, 2014)
Read-outs that look alike come from different tables or passages of the source. One block for each molecule: values may come before it.

Key:
[1] = test system: S. aureus BstA; experiment: Direct BstA reactions; format: biochemical, Staphylococcus aureus; conditions: for BstA dependence of reaction with BSH: with and without BstA
In short: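 Purified His6-tag-cleaved S. aureus BstA, expressed in E. coli C41 (DE3). Cerulenin and BSH, 500 μM each, reacted with and without 220 nM BstA. Samples diluted 5-fold into 10 mM methanesulfonic acid, concentrated, then run on C18 reverse-phase HPLC at 0.4 mL/min with a 0–70% B gradient over 40 min (A 0.05% TFA-water, B 60% acetonitrile-water). Detection at 220 nm.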

[2] = target: T1, BstA (Staphylococcus aureus, UniProt A0A0H2XDW9); experiment: Saturation kinetics of BstA; format: biochemical; conditions: for kcat: pH 7.0, BSH and mBCl at 37°C with 220 nM BstA, CDNB at 23°C with 2.8 μM BstA
[3] = test system: S. aureus BstA; format: biochemical, Staphylococcus aureus; conditions: for reduction of enzymatic rate compared to untreated +BstA reaction / reaction rate of +BstA reaction after treatment: 1 mM phenanthroline, 220 nM BstA; for reaction rate of +BstA reaction after treatment: 50 μM BSH, 23°C
[4] = cited from earlier work
[5] = target: T1, BstA; experiment: Inhibition constants of carboxamido-1,3,4-oxadiazole kinase inhibitors; format: biochemical
[6] = Direct non-enzymatic reaction with BSH
[7] = test system: S. aureus MW2; conditions: cited from earlier work
[8] = test system: S. aureus FosB; conditions: read-out: Km of FosB for BSH; cited from earlier work
[9] = + 220 nM BstA, 50 μM thiol, 50 μM mBCl, pH 7.0
[10] = − BstA, 50 μM thiol, 50 μM mBCl, pH 7.0

Structure (SMILES): C[S+]([O-])CCCCN=C=S (centres unmarked) [sulforaphane]
- BstA dependence of reaction with BSH [1]: BstA-independent

Structure (SMILES): O=[N+]([O-])c1ccc(Cl)c([N+](=O)[O-])c1 [CDNB, 1-chloro-2,4-dinitrobenzene]
- catalytic efficiency below that of mBCl ([2]; CDNB vs mBCl): 8 fold
- kcat [2]: 0.22 ± 0.02 s⁻¹

Structure (SMILES): N[C@@H](CS)C(=O)O [Cysteine, cysteine]
- Specific Activity + BstA [3, 9]: 8.3 ± 0.5 nmol/min/mg
- Specific Activity − BstA [3, 10]: 6.7 ± 0.3 nmol/min/mg

Structure (SMILES): CCCCCC(O)/C=C/C=O (centres unmarked) [4-hydroxynonenal]
- BstA dependence of reaction with BSH [1]: BstA-independent

Structure (SMILES): c1cnc2c(c1)ccc1ncccc12 [1,7-phenanthroline]
- reduction of enzymatic rate compared to untreated +BstA reaction [3]: 27%
- reaction rate of +BstA reaction after treatment ([3]; 50 μM mBCl): 105 nmol/min/mg

Structure (SMILES): C=C(CC)C(=O)c1ccc(OCC(=O)O)c(Cl)c1Cl [etacrynic acid]
- BstA dependence of reaction with BSH [1]: BstA-independent

Structure (SMILES): O=C(O)CN(CCN(CC(=O)O)CC(=O)O)CC(=O)O [EDTA, ethylenediaminetetraacetic acid]
- effect on BstA activity [3]: abolished activity

Structure (SMILES): N[C@@H](CCC(=O)N[C@@H](CS)C(=O)NCC(=O)O)C(=O)O [Glutathione, glutathione]
- Specific Activity + BstA ([3]; pH 7): 3.9 ± 0.1 nmol/min/mg
- Specific Activity − BstA ([3]; pH 7): 4.4 ± 0.4 nmol/min/mg

Structure (SMILES): CC(C)(COP(=O)(O)OP(=O)(O)OC[C@H]1O[C@@H](n2cnc3c(N)ncnc32)[C@H](O)[C@@H]1OP(=O)(O)O)[C@@H](O)C(=O)NCCC(=O)NCCS [Coenzyme A, coenzyme A]
- thiol pKa [4]: 9.6
- Specific Activity + BstA [3, 9]: 1.4 ± 0.1 nmol/min/mg
- Specific Activity − BstA [3, 10]: 1.2 ± 0.1 nmol/min/mg

- Ki [5]: ~3 µM
- inhibition of BstA in concentration dependent inhibitor studies ([5]; 5 μM inhibitor): effective inhibitor
Structure (SMILES): O=C(Nc1nnc(-c2ccc(F)cc2)o1)c1ccc(Br)s1 [compound 3, 5-bromo-N-[5-(4-fluorophenyl)-1,3,4-oxadiazol-2-yl]thiophene-2-carboxamide]

Structure (SMILES): CC(=O)N[C@@H](CS)C(=O)N[C@H]1[C@@H](OC2[C@H](O)[C@H](O)C(O)[C@H](O)[C@H]2O)O[C@H](CO)[C@@H](O)[C@@H]1O (some centres unmarked) [Mycothiol, mycothiol]
- Specific Activity + BstA [3, 9]: 3.3 ± 0.1 nmol/min/mg
- Specific Activity − BstA [3, 10]: 3.0 ± 0.1 nmol/min/mg

Structure (SMILES): CO[C@H]1/C=C/O[C@@]2(C)Oc3c(C)c(O)c4c(c3C2=O)C(=O)C=C(NC(=O)/C(C)=C\C=C\[C@H](C)[C@H](O)[C@@H](C)[C@@H](O)[C@@H](C)[C@H](OC(C)=O)[C@@H]1C)C4=O [rifamycin S]
- BstA dependence of reaction with BSH [1]: BstA-independent
- rate of direct reaction with BSH ([6]; 50 μM each, pH 7.0 and pH 6.0, BstA-independent): > 35 µM/min

Structure (SMILES): Cc1c(C)n2c(CCl)c(C)c(=O)n2c1=O [mBCl, monochlorobimane]
- Km below the Km of CDNB ([2]; mBCl vs CDNB): over 10 fold
- kcat [2]: 0.30 ± 0.02 s⁻¹

Structure (SMILES): c1cnc2c(c1)ccc1cccnc12 [1,10-phenanthroline]
- reduction of enzymatic rate compared to untreated +BstA reaction [3]: > 99%
- reaction rate of +BstA reaction after treatment ([3]; 50 μM mBCl): 12.5 ± 0.7 nmol/min/mg

Structure (SMILES): C/C=C/C/C=C/CCC(=O)[C@H]1O[C@H]1C(N)=O [cerulenin]
- adduct formation rate with BSH, +BstA ([1]; 500 μM cerulenin, 500 μM BSH, 220 nM BstA): 300 nmol/min/mg
- BstA catalyzed reaction rate ([1]; cerulenin with BSH, net enzymatic rate): 130 nmol/min/mg
- BstA dependence of reaction with BSH [1]: weak substrate
- non-enzymatic rate of adduct formation with BSH ([6]; 500 μM cerulenin, 500 μM BSH, −BstA): 170 nmol/min/mg

Structure (SMILES): OO [hydrogen peroxide]
- increase of bstA expression [7]: 3 fold
- upregulation of brxB ortholog [7]: 6 fold
- upregulation of glxA ortholog [7]: 2 fold

Structure (SMILES): OCl [hypochlorous acid]
- increase of bstA expression [7]: 2 fold
- upregulation of brxB ortholog [7]: 2 fold
- upregulation of glxA ortholog [7]: 3 fold

Structure (SMILES): N[C@@H](CS)C(=O)N[C@H]1[C@@H](O[C@@H](CC(=O)O)C(=O)O)O[C@H](CO)[C@@H](O)[C@@H]1O [BSH, bacillithiol]
- thiol pKa [4]: 7.46
- Km of BstA for BSH lower than that of S. aureus FosB ([2]; BstA vs FosB): 260 fold
- kcat [2]: 0.21 ± 0.01 s⁻¹
- Km [8]: 4.2 ± 0.7 mM
- Specific Activity + BstA [3, 9]: 152 ± 8 nmol/min/mg
- Specific Activity − BstA [3, 10]: 8.4 ± 0.3 nmol/min/mg
